Six molecules from ChEMBL document CHEMBL3739337, “Alkaloids with Different Carbon Units from Myrioneuron faberi” (J Nat Prod, 2015) can be followed below.

Data set [1] can be described thus: Cytotoxicity against human Huh7.5 cells. The data set is classed as cell-based, Huh-7. Summed up: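 Huh7.5 human liver cells grown in DMEM with 10% inactivated fetal bovine serum and 1% penicillin–streptomycin at 37 °C, 5% CO2.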
The subject of another data set is Hepatitis C virus. In words: Antiviral activity against chimeric HCV FL-J6/JFH/JC1 infected in human Huh7.5 cells assessed as reduction of intracellular viral RNA level after 72 hrs by RT-PCR assay. The data set is classed as functional, organism-based, Hepacivirus hominis. The settings on record: FL-J6/JFH/JC1, Huh-7, 72 h. Summed up: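 Huh7.5 cells in DMEM with 10% inactivated FBS at 37 °C, 5% CO2, seeded at 3 × 10^4 cells/cm2. After 24 h they were infected (about 45 IU per cell) and given compound or solvent control at the same time. At 72 h, intracellular HCV RNA was measured against GAPDH by one-step RT-PCR (2ΔΔCT). EC50 was derived by the Reed and Muench method.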

Data set [2] can be described thus: Therapeutic index, ratio of CC50 for human Huh7.5 cells to EC50 for chimeric HCV FL-J6/JFH/JC1 infected in human Huh7.5 cells. The settings on record: read-out: Ratio CC50/EC50. The format is cell-based, Huh-7.

For the molecule `O=CC1=CN2[C@@H]3[C@@H](CCC[C@H]3CN3CCCC[C@@H]32)C1`, in data set [1], the CC50 is > 100 µM. Further, in the data set on Hepatitis C virus, the concentration for a half-maximal effect (EC50) was 3.27 µM. For the same molecule, in data set [2], the selectivity ratio is > 30.6.

In the case of `O=C1CC[C@@H]2CCC[C@H]3CN4CCC[C@H](C[C@H]5CCCN6C[C@@H]7CCC[C@H]8CCC(=O)N([C@H]87)[C@H]56)[C@H]4N1[C@H]23`, in data set [1], the CC50 was > 100 µM. The concentration giving a half-maximal response (EC50) in the data set on Hepatitis C virus stood at 10.5 µM. In data set [2], the selectivity ratio was > 9.5.

Take `O=C1CC[C@@H]2CCC[C@H]3CN4CCCC[C@H]4N1[C@H]23`: the CC50 in data set [1] was > 100 µM. The EC50 in the data set with Hepatitis C virus was determined as 30.6 µM. Besides, in data set [2], the selectivity ratio is > 3.3.

Consider `COC[C@@H]1CCCN2C[C@@H]3CCC[C@H]4CC(C=O)=CN([C@H]43)[C@@H]12`, for which the cytotoxic concentration (CC50) in data set [1] was > 100 µM. Further, the half-maximal effective concentration (EC50) in the data set with Hepatitis C virus came out at 0.92 µM. The selectivity ratio in data set [2] is > 109.

Consider `C1C[C@H]2CCCN3[C@H]2[C@@H](C1)CN1CCCC[C@@H]13`, for which, in data set [1], the CC50 worked out at 95.9 µM. Also, the EC50 in the data set with Hepatitis C virus amounted to 7.35 µM. In addition, the selectivity ratio in data set [2] came out at 13.

For the molecule `CCC[C@H](NC(=O)[C@@H]1[C@H]2CCC[C@H]2CN1C(=O)[C@@H](NC(=O)[C@@H](NC(=O)c1cnccn1)C1CCCCC1)C(C)(C)C)C(=O)C(=O)NC1CC1` [TELAPREVIR], the half-maximal cytotoxic concentration (CC50) in data set [1] turned out to be 47.8 µM. The 50% effective concentration (EC50) with Hepatitis C virus was 0.129 µM. Moreover, in data set [2], the selectivity ratio turned out to be 371.
